Series [1] has as its system Salmonella enterica. Briefly: Antibacterial activity against Salmonella enterica ATCC 13314 assessed as inhibition of bacterial growth incubated for 24 hrs by absorbance based microplate reader analysis. Format: functional. The method in brief:
(§1)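 Broth microdilution. An overnight single-colony culture in recommended broth was diluted 1:10 000, and peptide serial dilutions in DMSO were added (4 µL into 196 µL). Plates incubated 24 h at 37 °C, aerobic or anaerobic as required, then OD600 read. Inhibition was calculated against pathogen-only and blank wells.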

Series [2] relates to Pseudomonas aeruginosa. Briefly: Antibacterial activity against Pseudomonas aeruginosa BAA 1744 assessed as inhibition of bacterial growth incubated for 24 hrs by absorbance based microplate reader analysis. It is filed as functional. In short, it runs like this: as §1
Series [3] can be described thus: Retention time of compound by RP-HPLC analysis. Format: physicochemical. In short, it runs like this:
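Analytical reversed-phase HPLC.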

The next series deals with Enterococcus faecium. Briefly: Bactericidal activity against vancomycin resistant Enterococcus faecium BAA 2317 assessed as inhibition of bacterial growth at MIC concentration incubated for 48 hrs by broth microdilution assay. Format: functional, organism-based. In short, it runs like this: (§2)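 Plates were incubated 48 h at 37 °C and examined for colonies. A fidaxomicin-treated culture at 1 µM served as the control.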

Series [4] relates to Pseudomonas aeruginosa. Put plainly: Bactericidal activity against Pseudomonas aeruginosa BAA 1744 assessed as inhibition of bacterial growth at MIC concentration incubated for 48 hrs by broth microdilution assay. It is filed as functional, organism-based. The method in brief:
(§3)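 From broth-microdilution wells showing no growth, 10 µL was spotted onto agar and incubated 48 h at 37 °C. Plates were inspected for colonies. Fidaxomicin at 1 µM served as control.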
For orientation: Dilution methods test growth across graded concentrations, often in twofold steps.

The test system of series [5] is Caco-2. Put plainly: Anti-inflammatory activity in human Caco-2 cells infected with Clostridium difficile ATCC 43602 assessed as reduction in TNFalpha level at MIC concentration by ELISA relative to control. On the set-up: scale not given: the % may be the effect or the level left. It is filed as functional. The method in brief: (§4)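 Caco-2 cells grown in DMEM + 10% FBS, 37 °C, 5% CO2, to 90% confluence, then seeded 30 000 cells/well and held 24 h. C. difficile was grown overnight anaerobically in meat broth, washed in PBS, and 1 µL of 0.5 OD600 culture added per 300 µL medium. […] Cytokine in supernatant measured by ELISA; three independent replicates.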

Series [6] deals with Clostridioides difficile. Briefly: Bactericidal activity against Clostridium difficile ATCC 43602 assessed as inhibition of bacterial growth at MIC concentration incubated for 48 hrs by broth microdilution assay. Format: functional, organism-based. The method in brief: as §3
Series [7] deals with Listeria monocytogenes. Briefly: Bactericidal activity against Listeria monocytogenes ATCC 15313 assessed as inhibition of bacterial growth at MIC concentration incubated for 48 hrs by broth microdilution assay. Format: functional, organism-based. In short, it runs like this: as §3
In series [8] the test system is Staphylococcus aureus. Put plainly: Bactericidal activity against methicillin resistant Staphylococcus aureus BAA 2313 assessed as inhibition of bacterial growth at MIC concentration incubated for 48 hrs by broth microdilution assay. It is filed as functional, organism-based. The method in brief:
as §2

In series [9] the test system is Salmonella enterica. Put plainly: Bactericidal activity against Salmonella enterica ATCC 13314 assessed as inhibition of bacterial growth at MIC concentration incubated for 48 hrs by broth microdilution assay. It is filed as functional, organism-based. The method in brief: as §3
In a further series the test system is Escherichia coli. Put plainly: Bactericidal activity against Escherichia coli ATCC 33694 assessed as inhibition of bacterial growth at MIC concentration incubated for 48 hrs by broth microdilution assay. It is filed as functional, organism-based. In short, it runs like this: as §3
Series [10] deals with Caco-2. Briefly: Anti-inflammatory activity in human Caco-2 cells infected with Clostridium difficile ATCC 43602 assessed as reduction in IL-1beta level at MIC concentration by ELISA relative to control. On the set-up: scale not given: the % may be the effect or the level left. Format: functional. In short, it runs like this:
as §4

The test system of series [11] is Staphylococcus aureus. Briefly: Bactericidal activity against Staphylococcus aureus ATCC 25923 assessed as inhibition of bacterial growth at MIC concentration incubated for 48 hrs by broth microdilution assay. Format: functional, organism-based. In short, it runs like this: as §3
For series [12], the system named is Clostridioides difficile. Briefly: Antibacterial activity against Clostridium difficile ATCC 43602 assessed as inhibition of bacterial growth incubated for 24 hrs by absorbance based microplate reader analysis. It is filed as functional. The settings on record: read-out: MIC100.
The test system of series [13] is Staphylococcus aureus. Briefly: Antibacterial activity against Staphylococcus aureus ATCC 25923 assessed as reduction in bacterial growth at MIC concentration measured after 24 hrs by time-kill kinetic analysis. Format: functional, organism-based. The method in brief:
(§5)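 Samples (5 µL) taken at 0, 1, 2, 4, 6, 12, 18 and 24 h, tenfold diluted in 0.85% NaCl, and plated on TSA overnight at 37 °C for CFU counts. Two independent duplicates.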

For series [14], the system named is Staphylococcus aureus. Briefly: Induction of morphological changes in Staphylococcus aureus ATCC 25923 assessed as cell wall lysis at MIC concentration by transmission electron microscopic analysis. It is filed as functional, organism-based. In short, it runs like this:
(§6)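 Cells were pelleted at 4 °C, washed in 0.1 M PBS pH 7.2, and fixed overnight (4% formaldehyde, 1.25% glutaraldehyde, ruthenium red). Post-fixed in 1% OsO4, dehydrated through ethanol, embedded in epoxy resin and imaged by TEM.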

For series [15], the system named is Staphylococcus aureus. Briefly: Induction of morphological changes in Staphylococcus aureus ATCC 25923 assessed as detachment of pieces from cell wall at MIC concentration by transmission electron microscopic analysis. It is filed as functional, organism-based. In short, it runs like this: as §6
For series [16], the system named is Staphylococcus aureus. Put plainly: Antibacterial activity against Staphylococcus aureus ATCC 25923 assessed as reduction in surviving bacteria at MIC concentration measured after 12 hrs by time-kill kinetic analysis. Format: functional. In short, it runs like this:
as §5

For series [17], the system named is Staphylococcus aureus. Briefly: Antibacterial activity against Staphylococcus aureus ATCC 25923 assessed as reduction in colony forming units at MIC concentration measured after 2 hrs by time-kill kinetic analysis. It is filed as functional. In short, it runs like this:
as §5

The subject of series [18] is Staphylococcus aureus. Put plainly: Induction of morphological changes in Staphylococcus aureus ATCC 25923 assessed as deformation of cells at MIC concentration by transmission electron microscopic analysis. It is filed as functional, organism-based. The method in brief:
as §6

Series [19] relates to Staphylococcus aureus. Put plainly: Induction of morphological changes in Staphylococcus aureus ATCC 25923 assessed as disintegration of cells at MIC concentration by transmission electron microscopic analysis. Format: functional, organism-based. In short, it runs like this:
as §6

For series [20], the system named is Staphylococcus aureus. Briefly: Induction of morphological changes in Staphylococcus aureus ATCC 25923 assessed as fragmentation of intracellular content at MIC concentration by transmission electron microscopic analysis. It is filed as functional, organism-based. The method in brief: as §6
The subject of series [21] is Staphylococcus aureus. Put plainly: Induction of morphological changes in Staphylococcus aureus ATCC 25923 assessed as leakage of intracellular content at MIC concentration by transmission electron microscopic analysis. Format: functional, organism-based. In short, it runs like this:
as §6

Series [22] has as its system Listeria monocytogenes. Put plainly: Antibacterial activity against Listeria monocytogenes ATCC 15313 assessed as inhibition of bacterial growth incubated for 24 hrs by absorbance based microplate reader analysis. It is filed as functional. The conditions noted are these: read-out: MIC100. The method in brief: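 Broth microdilution. A single colony was grown 24 h in its recommended broth, then diluted 1:10 000 in the same medium. Peptide serial dilutions were added from DMSO stock at 4 µL per 196 µL inoculated medium. Plates were incubated aerobically or anaerobically as each pathogen requires, at 37 °C for 24 h, and OD600 was read. Duplicate wells; assay repeated five times independently.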

For series [23], the system named is Caco-2. Put plainly: Anti-inflammatory activity in human Caco-2 cells infected with Clostridium difficile ATCC 43602 assessed as reduction in IL-6 level at MIC concentration by ELISA relative to control. Format: functional. Further details: scale not given: the % may be the effect or the level left. The method in brief:
as §4
A general note: ELISA stands for enzyme-linked immunosorbent assay.

Converted amounts (≈) assume the structure as drawn. The source made the active and inactive calls. The rule behind the calls is not given here. Peptide text beside a SMILES is read from it.

With H-AGVKQGWERS-NH2, the outcome in the series with Salmonella enterica [1] and with Pseudomonas aeruginosa [2] was inactive. The Retention_time in series [3] is reported as 6.41 min. Moreover, the result with Enterococcus faecium, in the series with Pseudomonas aeruginosa [4], in the series on Clostridioides difficile [6], with Listeria monocytogenes [7], in the series with Staphylococcus aureus [8] and with Salmonella enterica [9] was Active. Moreover, the result in the series on Escherichia coli and in the series on Staphylococcus aureus [11] was Active. The Activity in the series on Caco-2 [5] is 0%; with Caco-2 [10] it was 18%.

Turning to H-LSKISGGIGPLVIPV-NH2, the outcome in the series with Salmonella enterica [1] was inactive. The MIC is 9.3 µM in the series with Pseudomonas aeruginosa [2] (read-out: MIC100) and 0.9 µM in the series with Clostridioides difficile [12]. In series [3], this compound had a Retention_time of 14.51 min. Besides, the outcome in the series on Enterococcus faecium, with Pseudomonas aeruginosa [4], in the series with Staphylococcus aureus [13], with Staphylococcus aureus [14], in the series with Staphylococcus aureus [15] and with Clostridioides difficile [6] was Active. Further, the outcome in the series on Listeria monocytogenes [7], with Staphylococcus aureus [8], in the series with Staphylococcus aureus [18], with Salmonella enterica [9], in the series on Escherichia coli and in the series with Staphylococcus aureus [19] was Active. For the same compound, the outcome with Staphylococcus aureus [20], in the series with Staphylococcus aureus [21] and in the series with Staphylococcus aureus [11] was Active. The Activity with Caco-2 [5] was 10%; in the series on Staphylococcus aureus [16] it was 5 log10CFU/ml; in the series with Staphylococcus aureus [17], 2 log10CFU/ml.

For the compound `CC[C@H](C)[C@@H]1NC(=O)CNC(=O)CNC(=O)[C@H](CO)NC(=O)[C@H]([C@@H](C)CC)NC(=O)[C@H](CCCCN)NC(=O)[C@H](CO)NC(=O)[C@H](CC(C)C)NC(=O)[C@H](C(C)C)NC(=O)[C@@H]2CCCN2C(=O)[C@H]([C@@H](C)CC)NC(=O)[C@H](C(C)C)NC(=O)[C@H](CC(C)C)NC(=O)[C@@H]2CCCN2C(=O)CNC1=O` (cyclo(LSKISGGIGPLVIPV)), the outcome in the series on Salmonella enterica [1] was inactive. Also, in series [3], the Retention_time is 18.35 min. Moreover, the outcome with Enterococcus faecium, with Pseudomonas aeruginosa [4], with Clostridioides difficile [6], in the series with Listeria monocytogenes [7], in the series with Staphylococcus aureus [8] and with Salmonella enterica [9] was Active. Moreover, the outcome in the series with Escherichia coli and in the series with Staphylococcus aureus [11] was Active. The MIC in the series with Clostridioides difficile [12] was found to be 0.9 µM (≈ 1.29 µg/mL); in the series with Listeria monocytogenes [22], 1.5 µM (≈ 2.15 µg/mL). Further, the Activity in the series on Caco-2 [23] is 4%.

These data come from ChEMBL document CHEMBL6177914, “Human microbiome derived synthetic antimicrobial peptides with activity against Gram-negative, Gram-positive, and antibiotic resistant bacteria” (RSC Med Chem, 2025).
